Measured values as given in ChEMBL document CHEMBL5236602, “Synthesis and Characterization of NUC-7738, an Aryloxy Phosphoramidate of 3'-Deoxyadenosine, as a Potential Anticancer Agent” (J Med Chem, 2022).

Assays:
[1] = tested on: THP-1; experiment: Cytotoxicity against human THP-1 cells assessed as maximum cell growth inhibition incubated for 72 hrs by MTS assay relative to control; format: functional
Summary of the method: (§1)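 Cells from the 20-line panel were seeded the day before dosing, then exposed to compound for 72 h. MTS was added, followed by 4 h at 37 °C, and absorbance was read. Nine serial 3.16-fold dilutions were tested, top 198 μM, in duplicate. MI% is the maximum inhibitory effect across the tested concentration range.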

[2] = tested on: RPMI-8226; experiment: Cytotoxicity against human RPMI-8226 cells assessed as maximum cell growth inhibition incubated for 72 hrs by MTS assay relative to control; format: functional; summary of the method: as §1
[3] = tested on: Jurkat; experiment: Potency index, ratio of 3'-Deoxyadenosine LC50 to test compound LC50 for cytotoxicity against human Jurkat cells assessed as cell death incubated for 72 hrs by MTS assay; format: functional
[4] = tested on: CCRF-CEM; experiment: Cytotoxicity against human CCRF-CEM cells assessed as cell death incubated for 72 hrs by MTS assay; format: functional; conditions: read-out: LC50 (the source's name)
Summary of the method: (§2)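 Contracted MTS assay. Cells seeded the day before treatment and exposed 72 h to nine serial concentrations (3.16-fold steps, top 198 μM), tested in duplicate. MTS added, then 4 h at 37 °C and absorbance read. LC50 is the concentration killing 50% of cells. MI% is the maximum inhibition over the tested range.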

[5] = tested on: K562; experiment: Cytotoxicity against human K562 cells assessed as maximum cell growth inhibition incubated for 72 hrs by MTS assay relative to control; format: functional; summary of the method: as §1
[6] = tested on: CCRF-CEM; experiment: Cytotoxicity against human CCRF-CEM cells assessed as maximum cell growth inhibition incubated for 72 hrs by MTS assay relative to control; format: functional; summary of the method: as §1
[7] = tested on: MOLT-4; experiment: Cytotoxicity against human MOLT-4 cells assessed as maximum cell growth inhibition incubated for 72 hrs by MTS assay relative to control; format: functional; summary of the method: as §1
[8] = tested on: NCI-H929; experiment: Cytotoxicity against human NCI-H929 cells assessed as cell death incubated for 72 hrs by MTS assay; format: functional; conditions: read-out: LC50 (the source's name); summary of the method: as §2
[9] = tested on: Jurkat; experiment: Cytotoxicity against human Jurkat cells assessed as maximum cell growth inhibition incubated for 72 hrs by MTS assay relative to control; format: functional; summary of the method: as §1
[10] = tested on: RL; experiment: Potency index, ratio of 3'-Deoxyadenosine LC50 to test compound LC50 for cytotoxicity against human RL cells assessed as cell death incubated for 72 hrs by MTS assay; format: functional
[11] = Metabolic stability in pooled cryopreserved human hepatocytes assessed as intrinsic clearance measured per 10^6 cells at 1 uM incubated for 60 mins by HPLC-MS/MS analysis; format: ADME, cell-based, Hepatocyte; conditions: 1 h
Summary of the method: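 Pooled cryopreserved human hepatocytes were thawed, washed and resuspended in Krebs–Henseleit buffer, pH 7.3. Compound was added at 1 μM final and incubated 0 and 60 min at 37 °C/5% CO2. Reactions were stopped with acetonitrile, centrifuged, and the supernatant analysed by HPLC-MS/MS.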

[12] = Cytotoxicity against human HS 445 cells assessed as maximum cell growth inhibition incubated for 72 hrs by MTS assay relative to control; format: functional; summary of the method: as §1
[13] = tested on: HL-60; experiment: Potency index, ratio of 3'-Deoxyadenosine LC50 to test compound LC50 for cytotoxicity against human HL-60 cells assessed as cell death incubated for 72 hrs by MTS assay; format: functional
[14] = tested on: RL; experiment: Cytotoxicity against human RL cells assessed as cell death incubated for 72 hrs by MTS assay; format: functional; conditions: read-out: LC50 (the source's name); summary of the method: as §2
[15] = tested on: HT-29; experiment: Cytotoxicity against human HT-29 cells assessed as maximum cell growth inhibition incubated for 72 hrs by MTS assay relative to control; format: functional; summary of the method: as §1

With `C[C@@H](NP(=O)(OC[C@@H]1C[C@@H](O)[C@H](n2cnc3c(N)ncnc32)O1)Oc1cccc2ccccc12)C(=O)OCc1ccccc1` (stereo not given in full) the Imax [1] was 99%, the Imax [2] was 102% and the RatioLC50 [3] was 200. For the same compound, the CC50 [4] was 1170 nM, the Imax [5] was 97% and the Imax [6] was 100%. The Imax [7] was 100%, the CC50 [8] was 3380 nM and the Imax [9] was 100%. It also gave a RatioLC50 [10] of 3, a CLint [11] of 20.8 µL/min/1e6 cells and an Imax [12] of 96%. The RatioLC50 [13] was 3, the CC50 [14] was 1680 nM and the Imax [15] was 98%.
